Activity calls are given as the source filed them. The calls are words filed in the database; no cut-off is given here.
What was measured:
[1] = biological target: T1, Pancreatic alpha-amylase (Sus scrofa) (UniProt P00690); experiment: Inhibition of porcine pancreatic alpha-amylase assessed as starch digestion up to 370 uM up to 120 mins by turbidity assay
T1 sequence (whole entry): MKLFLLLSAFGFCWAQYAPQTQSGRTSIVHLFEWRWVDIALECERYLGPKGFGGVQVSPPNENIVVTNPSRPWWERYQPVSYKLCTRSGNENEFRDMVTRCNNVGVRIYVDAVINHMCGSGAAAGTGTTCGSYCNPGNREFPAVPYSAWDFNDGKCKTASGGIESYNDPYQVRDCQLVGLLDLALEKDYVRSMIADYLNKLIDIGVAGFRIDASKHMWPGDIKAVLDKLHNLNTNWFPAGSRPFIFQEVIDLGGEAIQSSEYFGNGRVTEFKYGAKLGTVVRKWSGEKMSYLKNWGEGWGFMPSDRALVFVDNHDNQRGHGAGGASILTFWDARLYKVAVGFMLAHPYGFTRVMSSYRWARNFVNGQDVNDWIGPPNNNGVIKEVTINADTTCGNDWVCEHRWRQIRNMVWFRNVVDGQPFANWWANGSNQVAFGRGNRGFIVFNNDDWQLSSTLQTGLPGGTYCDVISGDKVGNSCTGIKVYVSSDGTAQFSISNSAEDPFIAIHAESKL

Rattus norvegicus [2] = species: Rattus norvegicus; experiment: Inhibition of rat intestine alpha-glucosidase assessed as starch digestion up to 370 uM up to 120 mins by turbidity assay
Aspergillus oryzae = experiment: Inhibition of Aspergillus oryzae alpha-amylase
Pancreatic alpha-amylase [3] = biological target: T2, Pancreatic alpha-amylase (Sus scrofa, UniProt P00690); experiment: Inhibition of porcine pancreatic alpha-amylase assessed as starch digestion up to 120 mins by turbidity assay
T2 sequence (P00690 whole entry): T1 sequence (whole entry)

Alpha-amylase = Alpha-amylase (Bacillus subtilis (strain 168), UniProt P00691); experiment: Inhibition of Bacillus subtilis alpha-amylase
Pancreatic alpha-amylase [4] = biological target: T2, Pancreatic alpha-amylase; experiment: Non-competitive inhibition of porcine pancreatic alpha-amylase by Lineweaver-Burk plot analysis
Procedure, shortened: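 Corn starch substrate 0.25–1 mg/mL, inhibitor at 11, 18 and 22 µM. Inhibitor (dissolved in methanol, diluted in 0.1 M sodium phosphate pH 6.9) preincubated with starch at 37 °C for 15 min. Enzyme then added and reaction stopped at 5 min with DNSA reagent. Boiled 5 min and absorbance read at 540 nm. Initial velocity taken from reducing sugar released. Mode assigned by Michaelis–Menten and Lineweaver–Burk analysis, with a buffer-only control.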

Rattus norvegicus [5] = species: Rattus norvegicus; experiment: Inhibition of rat intestine alpha-glucosidase assessed as starch digestion by turbidity assay

Alpha-amylase, sequence (P00691 whole entry): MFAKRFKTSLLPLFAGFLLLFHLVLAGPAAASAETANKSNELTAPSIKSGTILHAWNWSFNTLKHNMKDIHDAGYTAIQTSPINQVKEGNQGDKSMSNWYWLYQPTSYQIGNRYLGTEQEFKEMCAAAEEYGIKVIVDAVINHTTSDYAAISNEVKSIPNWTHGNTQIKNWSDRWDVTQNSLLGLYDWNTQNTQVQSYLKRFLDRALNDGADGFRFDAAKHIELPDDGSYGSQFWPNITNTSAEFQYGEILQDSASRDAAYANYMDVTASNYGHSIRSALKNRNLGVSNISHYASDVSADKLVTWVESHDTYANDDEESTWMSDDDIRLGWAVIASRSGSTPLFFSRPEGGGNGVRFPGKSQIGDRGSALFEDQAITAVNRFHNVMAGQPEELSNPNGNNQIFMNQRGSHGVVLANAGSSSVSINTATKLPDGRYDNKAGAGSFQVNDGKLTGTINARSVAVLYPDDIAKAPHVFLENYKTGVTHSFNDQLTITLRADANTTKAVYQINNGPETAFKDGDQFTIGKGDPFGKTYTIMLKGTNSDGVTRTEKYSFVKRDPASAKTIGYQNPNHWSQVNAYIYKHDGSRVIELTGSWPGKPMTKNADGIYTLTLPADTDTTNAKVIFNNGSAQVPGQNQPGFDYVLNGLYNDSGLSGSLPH

SMILES	inhibition [1]	IC50 (Pancreatic alpha-amylase [3]) [µM]	also measured
COc1cc2c(c3c1CC[C@@H](c1ccccc1)O3)[C@H]1c3c(cc(OC(=O)c4ccccc4)c(C)c3OC)O[C@@](c3ccccc3)(O2)[C@@H]1O	inactive	–	–
COc1cc2c(c3c1CC[C@@H](c1ccccc1)O3)[C@H]1c3c(cc(O)c(C)c3OC)O[C@@](c3ccccc3)(O2)[C@@H]1O (mixture of isomers)	Active	–	inhibition (Rattus norvegicus [2]): inactive
COc1cc2c(c3c1CC[C@@H](c1ccccc1)O3)[C@H]1c3c(cc(OC(=O)c4cc(OC(C)=O)c(OC(C)=O)c(OC(C)=O)c4)c(C)c3OC)O[C@@](c3ccccc3)(O2)[C@@H]1O	inactive	–	–
Oc1cc(O)c2c(c1)O[C@@]1(c3ccc(O)c(O)c3)Oc3cc(O)c4c(c3[C@@H]2[C@H]1O)O[C@H](c1ccc(O)c(O)c1)[C@H](O)C4	inactive	–	–
COc1cc2c(c3c1CC[C@@H](c1ccccc1)O3)[C@@H]1c3c(cc(O)c(C)c3OC)O[C@](c3ccccc3)(O2)[C@H]1O	–	27	inhibition (Aspergillus oryzae): inactive; IC50 (Alpha-amylase): 42 µM; Ki (Pancreatic alpha-amylase [4]): 11.7 µM
C[C@@H]1O[C@@H](O[C@@H]2[C@@H](O)[C@H](O)[C@H](O[C@H]3[C@H](O)[C@@H](O)C(O)O[C@@H]3CO)O[C@H]2CO)[C@@H](O)[C@H](O)[C@H]1N[C@H]1C=C(CO)[C@@H](O)[C@H](O)[C@H]1O (some centres undefined)	–	–	inhibition (Rattus norvegicus [5]): Active
COc1cc2c(c3c1CC[C@@H](c1ccccc1)O3)[C@H]1c3c(cc(OC(=O)c4cc(O)c(O)c(O)c4)c(C)c3OC)O[C@@](c3ccccc3)(O2)[C@@H]1O	–	12	–

More lines, main results first:

inhibition [1]	IC50 (Pancreatic alpha-amylase [3]) [µM]	SMILES	also measured
inactive	–	COc1cc2c(c3c1CC[C@@H](c1ccccc1)O3)[C@H]1c3c(cc(OS(=O)(=O)O)c(C)c3OC)O[C@@](c3ccccc3)(O2)[C@@H]1O	–
inactive	–	COc1cc2c(c3c1CC[C@@H](c1ccccc1)O3)[C@H]1c3c(cc(OC(C)=O)c(C)c3OC)O[C@@](c3ccccc3)(O2)[C@@H]1O	–
–	23	COc1cc2c(c3c1CC[C@@H](c1ccccc1)O3)[C@H]1c3c(cc(O)c(C)c3OC)O[C@@](c3ccccc3)(O2)[C@@H]1O	–

Source: ChEMBL document CHEMBL3739330, “Phenolic group on A-ring is key for dracoflavan B as a selective noncompetitive inhibitor of α-amylase” (Bioorg Med Chem, 2015)
